The values that follow come from PMC2192647 (The Journal of Cell Biology, 2000).

Assay [1] concerns plasminogen-deficient mice. Particulars: plasminogen-deficient mice ref Lund et al. 1999; cited from earlier work.
A further assay relates to EGFR. Kind of assay: Wound-induced EGFR tyrosine phosphorylation in cultured keratinocytes. Format: cell-based, human. The note with it: wounded keratinocytes. The essentials: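 Keratinocytes grown 72 h on collagen-coated 10-cm dishes (5 × 10^5/dish). Starved 2 h in BHE-free medium ± test compound (1 μM), cycloheximide (50 μM) or HB-EGF neutralizing antibody No. 197 (10 μg/ml). Tip-scrape wounded, incubated set times at 37°C. Lysates in Triton/vanadate buffer; EGFR immunoprecipitated overnight at 4°C with protein A-Sepharose. Run on 6% SDS-PAGE, PVDF-blotted, probed, ABC/ECL detection.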

Assay [2] has as its system AP-tag TGF-α. As to the kind of experiment: TPA-inducible shedding of AP-tag TGF-α in CHO transfectants. The note with it: 60 nM TPA; for Percent inhibition at 1 μM TGF-α: 1 μM inhibitor, CHO transfectants. Format: cell-based, human.
The subject of assay [3] is Human keratinocytes. Kind of assay: Keratinocyte migration after wounding. It is filed as cell-based. The note with it: for Block of migration relative to the control: 10 μM, Fig. 6 b; for Keratinocyte migration into wound area: 3 d, antibody No. 425 10 μg/ml, AG1478 30 nM, OSU8-1 1 μM. The method, boiled down: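 Human keratinocytes grown on type I collagen-coated dishes or 6-well plates. At subconfluency, switched to BHE-free medium and scraped with a wide silicone rubber scraper. Washed once to remove floating cells, then re-fed BHE-free medium with or without test compound, antibody No. 425 (10 μg/ml), AG1478 (30 nM), or test compound plus HB-EGF (20 ng/ml). Cultured 3 d at 37°C.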

The subject of assay [4] is AP-tag HB-EGF. Kind of assay: TPA-inducible shedding of AP-tag HB-EGF in CHO transfectants. Particulars: 60 nM TPA. Format: cell-based, human.
Assay [5] has as its system AP-tag AR. Kind of assay: TPA-inducible shedding of AP-tag AR in CHO transfectants. Particulars: 60 nM TPA. Format: cell-based, human.
The target of a further assay is T1, MMP-1 (Homo sapiens, UniProt P03956).
T1 sequence (P03956 100-469): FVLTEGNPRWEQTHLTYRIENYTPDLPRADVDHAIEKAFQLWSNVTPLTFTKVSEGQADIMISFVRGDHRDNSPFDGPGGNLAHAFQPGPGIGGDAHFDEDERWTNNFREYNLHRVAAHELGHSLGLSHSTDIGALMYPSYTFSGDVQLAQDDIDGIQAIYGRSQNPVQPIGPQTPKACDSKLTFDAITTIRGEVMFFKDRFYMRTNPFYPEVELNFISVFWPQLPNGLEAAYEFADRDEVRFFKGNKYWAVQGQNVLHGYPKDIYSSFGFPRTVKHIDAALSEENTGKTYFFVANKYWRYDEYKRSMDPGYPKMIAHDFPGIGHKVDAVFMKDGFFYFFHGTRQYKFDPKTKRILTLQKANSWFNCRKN
As to the kind of experiment: MMP-1 inhibition. It is filed as biochemical.

The target of another assay is MMP-3 (Homo sapiens, UniProt P08254). As to the kind of experiment: MMP-3 inhibition. Format: biochemical. The note with it: read-out: IC50 MMP-3.
The target in another assay is MMP-9 (Homo sapiens, UniProt P14780). As to the kind of experiment: MMP-9 inhibition. It is filed as biochemical. Particulars: read-out: IC50 MMP-9.
In assay [6] the test system is wild-type HB-EGF, TGF-α, and AR. Kind of assay: TPA-inducible shedding of wild-type ligands in CHO transfectants. Format: cell-based, human. The note with it: 10 μM, Fig. 2 b. The method, boiled down:
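CHO cells stably expressing untagged HB-EGF, AR or TGF-α, seeded at 2 × 10^5/6-cm dish, grown 24 h in Ham's F12/10% FCS. Surface-biotinylated with 0.1 mg/ml sulfo-NHS-biotin, 15 min on ice. Preincubated ±10 μM test compound for 10 min, then 30 min at 37°C with TPA plus compound. Ligands immunoprecipitated with specific antibodies and protein A; SDS-PAGE/Western blot, avidin-HRP/ECL detection.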

Another assay concerns EGFR ligands. As to the kind of experiment: Release of soluble EGFR ligands from wounded keratinocytes. Particulars: 1 μM. It is filed as cell-based, human. The method, boiled down: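 Subconfluent keratinocytes in BHE-free medium tip-scraped in cross-stripes 5 mm apart, washed, then re-fed with or without test compound. Conditioned media collected at several times (37°C). Media added to EP170.7 cells (2 × 10^4/well) for 36 h, then [3H]thymidine (1 μCi/well) for 6 h; DNA incorporation measured. HB-EGF neutralised by preincubating with antibody No. 197 (10 μg/ml final). Four independent experiments.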

For assay [7], the system named is AP-tag HB-EGF. As to the kind of experiment: Wound-induced shedding of AP-tag HB-EGF in HaCat transfectants. Format: cell-based, human. Particulars: 1 μM, 60 min after wounding.
Assay [8] relates to AP-tag AR. As to the kind of experiment: Wound-induced shedding of AP-tag AR in HaCat transfectants. Format: cell-based, human. The note with it: 1 μM, 60 min after wounding.
Assay [9] concerns AP-tag TGF-α. Kind of assay: Wound-induced shedding of AP-tag TGF-α in HaCat transfectants. The note with it: 1 μM, 60 min after wounding. Format: cell-based, human.
Assay [10] relates to Human keratinocytes. As to the kind of experiment: Keratinocyte growth. It is filed as cell-based. The note with it: 3 d. The essentials:
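Human keratinocytes kept in supplemented MCDB153. Seeded at 10^5 cells/well in 6-well plates and grown 3 d with or without test compound (1 μM), EGFR neutralizing antibody No. 425 (10 μg/ml) or AG1478 (30 nM). Values are averages of triplicate experiments.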

In assay [11] the test system is keratinocytes. As to the kind of experiment: Juxtacrine growth factor assay. The note with it: 1 μM, Fig. 7 a. Format: cell-based, human. The essentials: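 Keratinocytes plated at 10^5 cells/well and grown 12 h. Soluble HB-EGF/AR stripped by washing in medium containing 2 M NaCl. Cells fixed in 5% buffered formalin for 5 min, then washed in RPMI 1640/10% FCS. EP170.7 cells (10^5/well) added with [3H]thymidine for 6 h. Thymidine incorporation into EP170.7 DNA measured. Averages of triplicate experiments.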

Assay [12] concerns keratinocytes. Kind of assay: Keratinocyte migration assay in a Boyden chamber. Format: cell-based, human. The essentials:
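Keratinocytes grown 72 h on collagen-coated dishes, detached with trypsin-EDTA for ≤1 min, resuspended at 10^5 cells/ml. Samples placed in bottom wells of a 48-well Boyden chamber: recombinant HB-EGF, or serially diluted 48-h wounded-culture conditioned medium, with test compound added top or bottom. Collagen-coated 8-μm polycarbonate membrane; 50 μl cells per top well. Ran 4 h at 37°C. Migrated cells fixed, hematoxylin-stained, counted microscopically.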

For the next assay, the system named is BALB/c mice. As to the kind of experiment: In vivo wound assay, full-thickness wounds in mice. The note with it: HB-EGF 5 μg/ml in addition to 10 mM OSU8-1, day 6. The essentials: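 Female BALB/c mice, 8 wk old, housed singly, anaesthetised with diethylether. Two 6-mm full-thickness punch wounds on the back, left open. Each wound received 500 μl daily for 5 d. One side got vehicle (1.5% carboxymethylcellulose in sterile PBS). The other got 10 mM test compound (n = 10) or test compound plus 5 μg/ml HB-EGF (n = 5). Wounds excised day 6, formalin-fixed, sectioned anterior-posterior, anti-cytokeratin stained.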

“Also recorded” adds a separate entry of the source. Read-outs that look alike come from different tables or passages of the source.

Chain of MMP-3 (P08254 100-477, species assumed): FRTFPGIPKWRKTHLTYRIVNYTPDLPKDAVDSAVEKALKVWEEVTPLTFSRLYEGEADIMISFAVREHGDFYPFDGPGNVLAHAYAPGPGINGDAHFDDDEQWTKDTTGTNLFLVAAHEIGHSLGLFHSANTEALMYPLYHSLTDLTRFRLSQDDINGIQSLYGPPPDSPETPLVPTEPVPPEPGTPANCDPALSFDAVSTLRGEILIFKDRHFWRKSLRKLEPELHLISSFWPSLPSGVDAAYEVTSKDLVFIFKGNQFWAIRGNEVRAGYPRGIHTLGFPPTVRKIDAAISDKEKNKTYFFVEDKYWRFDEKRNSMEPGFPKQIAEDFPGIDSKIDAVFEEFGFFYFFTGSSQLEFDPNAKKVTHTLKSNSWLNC
Chain of MMP-9 (P14780 94-707, species assumed): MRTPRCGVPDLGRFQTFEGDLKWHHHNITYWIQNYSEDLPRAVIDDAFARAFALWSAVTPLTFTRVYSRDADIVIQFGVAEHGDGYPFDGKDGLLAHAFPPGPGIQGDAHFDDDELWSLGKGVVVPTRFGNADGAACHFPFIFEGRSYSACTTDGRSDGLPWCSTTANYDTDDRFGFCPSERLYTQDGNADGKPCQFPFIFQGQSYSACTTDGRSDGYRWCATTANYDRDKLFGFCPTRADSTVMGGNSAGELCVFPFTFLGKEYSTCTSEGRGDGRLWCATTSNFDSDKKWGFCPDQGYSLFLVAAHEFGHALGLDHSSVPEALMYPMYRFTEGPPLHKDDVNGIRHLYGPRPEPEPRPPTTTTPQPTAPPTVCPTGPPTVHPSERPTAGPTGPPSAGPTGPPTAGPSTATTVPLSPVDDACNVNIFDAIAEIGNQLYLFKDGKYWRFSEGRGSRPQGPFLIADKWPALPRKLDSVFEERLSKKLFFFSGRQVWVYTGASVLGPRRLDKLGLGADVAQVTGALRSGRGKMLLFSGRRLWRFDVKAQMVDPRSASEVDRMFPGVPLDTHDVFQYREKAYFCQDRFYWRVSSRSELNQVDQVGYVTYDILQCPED

Take `CNC(=O)[C@H](Cc1c[nH]c2ccccc12)NC(=O)[C@@H](CC(=O)NO)CC(C)C` [galardin]: the Wound healing result in assay [1] is given as “completely arrested”.
Take `C[C@@H]1C[C@@H]([C@H](O)CC2CC(=O)NC(=O)C2)C(=O)[C@@H](C)C1` [Cycloheximide, cycloheximide]: the “EGFR activation induced by wounding” value with EGFR (50 μM) is listed as “failed to abrogate; also recorded: did not abrogate”.
As to `COc1ccc(S(=O)(=O)N2Cc3cc(O)c(O)cc3CC2C(=O)NO)cc1` (centres unmarked) [OSU9-6, [6,7-dihydroxy-3-(N-hydroxycarbamoyl)-2-(4-methoxybenzenesulfonyl)-1,2,3,4-tetrahydroisoquinoline]], the “Percent inhibition at 1 μM TGF-α” value in the assay on AP-tag TGF-α [2] (30 min) was found to be 5%. Further, the “Block of migration relative to the control” value in the assay on Human keratinocytes [3] is on record as about 70%.
Take `CNC(=O)[C@H](Cc1cccc2c1CCCC2)NC(=O)[C@H](CC(C)C)[C@H](C)C(=O)NO` [OSU8-1, [4-(N-hydroxyamino)-2R-isobutyl-3S-methylsuccinyl]-L-3-(5,6,7,8-tetra-hydro-1-naphthyl)alanine-N-methylamide]: the “Block of shedding of AP-tag HB-EGF” value with AP-tag HB-EGF [4] (1 μM, Fig. 2 a) is “markedly blocked”. Besides, the “Block of TPA-inducible shedding of AP-tag HB-EGF” value with AP-tag HB-EGF [4] (10 μM, Fig. 2 a) is on record as “significantly blocked”. The “Percent inhibition at 1 μM AR” value in the assay on AP-tag AR [5] (1 μM inhibitor, 30 min, CHO transfectants) turned out to be 70%. The “Block of shedding of AP-tag AR” value in the assay on AP-tag AR [5] (1 μM, Fig. 2 a) is recorded as “markedly blocked”. Also, the “Block of TPA-inducible shedding of AP-tag AR” value in the assay with AP-tag AR [5] (10 μM, Fig. 2 a) is given as “significantly blocked”. Moreover, the “Block of shedding of AP-tag TGF-α” value in the assay with AP-tag TGF-α [2] (1 μM, Fig. 2 a) is “partially blocked”. Moreover, the “Block of TPA-inducible shedding of AP-tag TGF-α” value in the assay on AP-tag TGF-α [2] (10 μM, Fig. 2 a) is listed as “significantly blocked”. The IC50 at MMP-1 (read-out: IC50 MMP-1) was 0.3 nM; on MMP-1 (read-out: IC50s for all three MMPs, range across MMP-1, MMP-3 and MMP-9), 0.3 to 2.9 nM; at MMP-3 it was 2.9 nM; on MMP-9, 0.3 nM. In assay [6], the “TPA-inducible shedding of wild-type HB-EGF, TGF-α, and AR” value is recorded as “abrogation”. Also, in the assay on EGFR ligands, the “Release of EGFR ligands after wounding” value was “abrogated completely”. In addition, the “EGFR activation after wounding” value with EGFR (1 μM) is “abrogated completely”. Besides, the “Inhibition of wound-induced shedding of AP-tag HB-EGF” value in the assay with AP-tag HB-EGF [7] is listed as “effective at inhibiting”. Also, the “Inhibition of wound-induced shedding of AP-tag AR” value in the assay with AP-tag AR [8] is on record as “effective at inhibiting”. In addition, in the assay on AP-tag TGF-α [9], the “Effect on wound-induced AP-tag TGF-α shedding” value is “no effect”. Also, the “Keratinocyte migration into wound area” value with Human keratinocytes [3] is given as “significantly suppressed”. Also, the “Inhibition of cell growth” value in the assay with Human keratinocytes [10] (1 μM, Fig. 7 b) is about 50%. For the same molecule, in the assay with keratinocytes [11], the “Juxtacrine growth activity of keratinocytes” value is “slightly upregulated”. In addition, in the assay on keratinocytes [12] (48-h conditioned medium of wounded keratinocytes, 1 μM OSU8-1, Fig. 7 d), the “Fold less potent at promoting migration: conditioned medium collected in the presence of OSU8-1” value was about 30 fold. Moreover, in the assay on keratinocytes [12] (various concentrations of OSU8-1 added to the conditioned medium, Fig. 7 e), the “Effect on migration of keratinocytes induced by conditioned medium” value is listed as “no effect”.
In the case of `CNC(=O)[C@H](Cc1cccc2ccccc12)NC(=O)[C@@H](CC(=O)NO)CC(C)C` [OSU7-6, [4-(N-hydroxyamino)-2R-isobutylsuccinyl]-L-3-(1-naphthyl)-alanine-N-methylamide], in the assay with AP-tag TGF-α [2] (30 min), the “Percent inhibition at 1 μM TGF-α” value was 5%. The IC50 at MMP-1 (read-out: IC50 MMP-1) stood at 0.35 nM; at MMP-3, 2 nM; at MMP-9 it was 0.4 nM. Further, the “Block of migration relative to the control” value in the assay on Human keratinocytes [3] is on record as about 70%.
Regarding `CCCCCCCCCCCCCC(=O)O[C@@H]1[C@@H](C)[C@@]2(O)[C@@H](C=C(CO)C[C@]3(O)C(=O)C(C)=C[C@@H]23)[C@@H]2C(C)(C)[C@]12OC(C)=O` [TPA, 12-O-tetradecanoylphorbol-13-acetate, reference compound], the “Induction of shedding of AP-tag HB-EGF” value with AP-tag HB-EGF [4] (30 min) was “induced the shedding”. Further, in the assay on AP-tag AR [5] (30 min), the “Induction of shedding of AP-tag AR” value is “less effective”. In addition, in the assay with AP-tag TGF-α [2] (30 min), the “Induction of shedding of AP-tag TGF-α” value was “induced the shedding”.
Regarding `COc1cc2ncnc(Nc3cccc(Cl)c3)c2cc1OC` [AG1478, reference compound], in the assay on Human keratinocytes [3], the “Keratinocyte migration into wound area” value is reported as “suppressed”. Moreover, the “Proliferation, % of the control” value in the assay with Human keratinocytes [10] (antibody No. 425 10 μg/ml, AG1478 30 nM) is on record as 10–15 % of the control.

B1: HB-EGF: human recombinant heparin-binding EGF-like growth factor, soluble form (protein, UniProt Q99075 63-148, looked up)
Heparin-binding EGF-like …: DLQEADLDLLRVTLSSKPQALATPNKEEHGKRKKKGKGLGKKRDPCLRKYKDFCIHGECKYVKELRAPSCICHPGYHGERCHGLSL
Turning to B1, the “Concentration of maximal stimulation of keratinocyte migration” value with keratinocytes [12] (recombinant HB-EGF, Boyden chamber, Fig. 7 c) amounted to 10 ng/mL. Besides, the “Keratinocyte migration and regeneration of the epidermis” value in the assay on BALB/c mice was “completely restored”.
